ChEMBL document CHEMBL1123059, “2-(beta-Arylethylamino)- and 4-(beta-arylethylamino)quinazolines as phosphodiesterase inhibitors” (J Med Chem, 1985)

How the values were obtained:
[1] = biological target: cAMP phosphodiesterase (Bos taurus); experiment: Inhibition of bovine heart cAMP-phosphodiesterase
[2] = tested on: cAMP phosphodiesterase (Bos taurus); experiment: Ratio of Ki/Km for inhibition of bovine heart cAMP-phosphodiesterase
Cavia porcellus [3] = species: Cavia porcellus; experiment: Relaxation in guinea pig tracheal preparation relative to papaverine, range 33.1-91.2; format: functional; details: Trachea, read-out: ED50 (the source's name)
Cavia porcellus [4] = species: Cavia porcellus; experiment: Percentage relaxation of guinea pig tracheal preparation relative to papaverine at 98 uM; format: functional, Trachea
Summary of the method: (§1)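 Spiral trachea strips from female Hartley guinea pigs (300-500 g) were held in Krebs-Henseleit at 37 °C under 95% O2/5% CO2. Cumulative doses of the hydrochloride salt were given, then papaverine 10 μg/mL as the supramaximal reference. Relaxation at the stated concentration is given as % of papaverine maximum, with vehicle-corrected controls.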

[5] = biological target: cAMP phosphodiesterase (Bos taurus); experiment: Inhibition of bovine heart cAMP-phosphodiesterase; remark: listed apart in the source
Cavia porcellus [6] = species: Cavia porcellus; experiment: Percentage relaxation of guinea pig tracheal preparation relative to papaverine at 20 uM; format: functional, Trachea
Summary of the method: as §1

Cavia porcellus [7] = species: Cavia porcellus; experiment: Relaxation in guinea pig tracheal preparation relative to papaverine, range 52.5-75.9; format: functional; details: Trachea, read-out: ED50 (the source's name)
Cavia porcellus [8] = species: Cavia porcellus; experiment: Relaxation in guinea pig tracheal preparation relative to papaverine, range 162-589; format: functional; details: Trachea, read-out: ED50 (the source's name)
Cavia porcellus [9] = species: Cavia porcellus; experiment: Percentage relaxation of guinea pig tracheal preparation relative to papaverine at 42 uM; format: functional, Trachea
Summary of the method: as §1

Cavia porcellus [10] = species: Cavia porcellus; experiment: Percentage relaxation of guinea pig tracheal preparation relative to papaverine at 70 uM; format: functional, Trachea
Summary of the method: as §1

Cavia porcellus [11] = species: Cavia porcellus; experiment: Relaxation in guinea pig tracheal preparation relative to papaverine, range 63.1-79.4; format: functional; details: Trachea, read-out: ED50 (the source's name)
Cavia porcellus [12] = species: Cavia porcellus; experiment: Percentage relaxation of guinea pig tracheal preparation relative to papaverine at 84 uM; format: functional, Trachea
Summary of the method: as §1

Cavia porcellus [13] = species: Cavia porcellus; experiment: Relaxation in guinea pig tracheal preparation relative to papaverine; format: functional; details: Trachea, read-out: ED50 (the source's name)

Row | SMILES | IC50 [1] [µM] | Ratio [2] | IC50 [5] [µM] | further results
1 | CCN(CC)c1nc(NCC(O)c2ccccc2)nc2cc(OC)c(OC)cc12 (stereo not drawn) | 328 | 1.88 |  | EC50 (Cavia porcellus [3]): 49 µM
2 | CCN(CC)c1nc(NCC(O)c2ccccc2)c2cc(OC)c(OC)cc2n1 (stereo not drawn) |  | 0.64 | 350 | Max relaxation (Cavia porcellus [4]): 46%
3 | CCN(CC)c1nc(NCC(O)c2cccc(O)c2)c2cc(OC)c(OC)cc2n1.Cl (stereo not drawn) |  | 0.73 | 610 | Max relaxation (Cavia porcellus [6]): 28%
4 | CCN(CC)c1nc(NCC(O)c2ccc(O)c(CO)c2)c2cc(OC)c(OC)cc2n1.Cl (stereo not drawn) |  | 0.81 | 428 | EC50 (Cavia porcellus [7]): 63.1 µM
5 | CCN(CC)c1nc(NCCc2ccccc2)nc2cc(OC)c(OC)cc12 |  | 0.054 | 87 | EC50 (Cavia porcellus [8]): 234 µM
6 | CCN(CC)c1nc(NCC(O)c2ccc(O)c(CO)c2)nc2cc(OC)c(OC)cc12.Cl (stereo not drawn) | 339 | 0.69 |  | Max relaxation (Cavia porcellus [9]): 36%
7 | CCN(CC)c1nc(NCCc2ccccc2)c2cc(OC)c(OC)cc2n1 | 16 | 0.107 |  | Max relaxation (Cavia porcellus [10]): 29%
8 | Cn1c(=O)c2nc[nH]c2n(C)c1=O [THEOPHYLLINE] |  |  |  | EC50 (Cavia porcellus [11]): 70.8 µM
9 | CCN(CC)c1nc(NCC(O)c2cccc(O)c2)nc2cc(OC)c(OC)cc12 (stereo not drawn) | 295 | 1.15 |  | Max relaxation (Cavia porcellus [12]): 11.5%
10 | CCN(CC)c1nc(NCC(O)c2cc(O)cc(O)c2)nc2cc(OC)c(OC)cc12.Cl (stereo not drawn) | 432 | 0.43 |  | EC50 (Cavia porcellus [13]): 26.9 µM
